The record followed here is ChEMBL document CHEMBL4049460, “Trisubstituted Imidazoles with a Rigidized Hinge Binding Motif Act As Single Digit nM Inhibitors of Clinically Relevant EGFR L858R/T790M and L858R/T790M/C797S Mutants: An Example of Target Hopping” (J Med Chem, 2017).

Assay [1] has as its target Serine/threonine-protein kinase 25 (Homo sapiens) (UniProt O00506). Put plainly: Inhibition of STK25 (unknown origin) assessed as residual activity at 1 uM in presence of [33-gamma]-ATP after 60 mins by scintillation counting method relative to control.
For assay [2], the system named is Epidermal growth factor receptor (Homo sapiens), P00533 [L858R,T790M]. Briefly: Ratio of Kd for human EGFR L858R/T790M double mutant (669 to 1011 residues) after 1 hr to Kd for EGFR L858R/T790M double mutant (669 to 1011 residues) after 6 hrs. In short, it runs like this:
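Kd from competition with an immobilized active-site-directed ligand […]. Ratio compares 1 h compound–kinase equilibration against an arm with 6 h overall equilibration.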

Assay [3] addresses Mitogen-activated protein kinase kinase kinase kinase 4 (Homo sapiens) (UniProt O95819). Put plainly: Inhibition of recombinant human N-terminally GST-His6 tagged MAP4K4 (A7 to W1320 residues) harboring 3C-cleavage site expressed in Baculovirus infected Sf9 cells assessed as residual activity at 1 uM in presence of [33-gamma]-ATP after 60 mins by scintillation counting method relative to control.

Assay [4] has as its target Mitogen-activated protein kinase 10 (Homo sapiens) (UniProt P53779). Put plainly: Inhibition of recombinant full-length human JNK3 (M1 to R426 residues) expressed in Escherichia coli assessed as residual activity at 1 uM in presence of [33-gamma]-ATP after 60 mins by scintillation counting method relative to control.

Chain of Serine/threonine-protein kinase 25 (Homo sapiens) (O00506 whole entry, looked up, the tested form may be a part): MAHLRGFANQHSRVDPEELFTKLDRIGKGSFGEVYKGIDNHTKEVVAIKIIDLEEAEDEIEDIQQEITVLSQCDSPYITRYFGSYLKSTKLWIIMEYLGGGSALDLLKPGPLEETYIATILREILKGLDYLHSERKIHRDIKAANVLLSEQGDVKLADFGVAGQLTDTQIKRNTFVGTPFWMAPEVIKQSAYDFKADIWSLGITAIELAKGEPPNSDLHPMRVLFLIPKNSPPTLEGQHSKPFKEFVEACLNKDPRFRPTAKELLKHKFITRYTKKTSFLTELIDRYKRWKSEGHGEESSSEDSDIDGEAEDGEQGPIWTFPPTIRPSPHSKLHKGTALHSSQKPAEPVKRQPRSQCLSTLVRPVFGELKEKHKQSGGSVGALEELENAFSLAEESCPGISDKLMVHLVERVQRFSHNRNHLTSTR
Chain of Mitogen-activated protein kinase kinase kinase kinase 4 (Homo sapiens) (O95819 2-1239 limits assumed): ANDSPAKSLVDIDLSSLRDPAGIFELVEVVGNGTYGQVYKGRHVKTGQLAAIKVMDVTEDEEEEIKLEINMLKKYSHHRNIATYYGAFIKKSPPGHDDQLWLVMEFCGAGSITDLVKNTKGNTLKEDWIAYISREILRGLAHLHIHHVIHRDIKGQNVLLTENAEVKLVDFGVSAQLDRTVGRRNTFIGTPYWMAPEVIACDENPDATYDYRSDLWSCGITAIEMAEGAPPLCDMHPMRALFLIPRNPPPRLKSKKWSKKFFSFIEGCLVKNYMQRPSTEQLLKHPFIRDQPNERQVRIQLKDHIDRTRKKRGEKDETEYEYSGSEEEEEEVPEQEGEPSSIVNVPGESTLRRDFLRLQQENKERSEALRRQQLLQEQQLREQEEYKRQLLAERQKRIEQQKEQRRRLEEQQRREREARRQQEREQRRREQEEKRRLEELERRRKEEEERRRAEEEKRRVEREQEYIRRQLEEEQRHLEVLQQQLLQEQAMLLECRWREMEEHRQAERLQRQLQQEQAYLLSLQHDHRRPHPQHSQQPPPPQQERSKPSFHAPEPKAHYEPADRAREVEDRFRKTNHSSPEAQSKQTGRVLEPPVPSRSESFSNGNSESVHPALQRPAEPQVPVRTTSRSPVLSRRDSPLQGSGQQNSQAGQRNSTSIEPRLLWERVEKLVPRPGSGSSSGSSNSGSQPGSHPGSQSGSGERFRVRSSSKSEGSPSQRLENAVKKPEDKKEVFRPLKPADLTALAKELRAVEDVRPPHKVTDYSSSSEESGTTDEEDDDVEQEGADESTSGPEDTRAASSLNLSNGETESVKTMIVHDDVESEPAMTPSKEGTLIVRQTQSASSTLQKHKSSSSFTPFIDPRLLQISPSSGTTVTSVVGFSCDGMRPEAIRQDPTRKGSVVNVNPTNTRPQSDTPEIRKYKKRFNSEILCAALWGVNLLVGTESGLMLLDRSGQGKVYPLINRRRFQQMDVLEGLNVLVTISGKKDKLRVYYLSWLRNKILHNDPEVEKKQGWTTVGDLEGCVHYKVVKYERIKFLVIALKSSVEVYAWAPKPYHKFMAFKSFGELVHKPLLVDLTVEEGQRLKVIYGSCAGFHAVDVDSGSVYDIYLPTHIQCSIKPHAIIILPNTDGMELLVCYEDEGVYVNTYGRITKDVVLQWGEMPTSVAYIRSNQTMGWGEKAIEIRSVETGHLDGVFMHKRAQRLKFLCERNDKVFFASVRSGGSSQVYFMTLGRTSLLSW
Chain of Mitogen-activated protein kinase 10 (Homo sapiens) (P53779 whole entry, the tested form may be a part): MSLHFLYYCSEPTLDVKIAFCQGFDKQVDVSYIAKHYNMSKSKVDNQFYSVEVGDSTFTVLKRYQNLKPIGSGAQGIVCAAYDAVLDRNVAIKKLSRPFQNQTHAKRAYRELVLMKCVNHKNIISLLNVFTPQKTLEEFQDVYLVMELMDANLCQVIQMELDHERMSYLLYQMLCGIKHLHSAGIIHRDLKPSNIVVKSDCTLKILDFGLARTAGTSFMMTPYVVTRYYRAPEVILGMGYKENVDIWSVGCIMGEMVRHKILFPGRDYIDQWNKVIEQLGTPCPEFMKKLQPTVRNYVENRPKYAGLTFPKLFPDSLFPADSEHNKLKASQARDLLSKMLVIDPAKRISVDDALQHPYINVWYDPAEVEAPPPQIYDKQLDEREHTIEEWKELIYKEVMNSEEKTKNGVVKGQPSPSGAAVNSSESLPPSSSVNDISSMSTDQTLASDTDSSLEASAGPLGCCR

`C=CC(=O)Nc1cccc(-c2c[nH]c3nccc(-c4[nH]c(CCCO)nc4-c4ccc(F)cc4)c23)c1`: the values for the Activity in assay [1], in assay [3] and in assay [4] were 49%, 1% and 34%, respectively. In addition, in assay [2], the Ratio is 3 to 5.
